Results as given in ChEMBL document CHEMBL4396879, “Conjugation of Short Peptides to Dibenzodiazepinone-Type Muscarinic Acetylcholine Receptor Ligands Determines M2R Selectivity” (J Med Chem, 2019).

How the values were obtained:
Type in all cases: cell-based
[1] = biological target: Muscarinic acetylcholine receptors; M2 & M3 (Homo sapiens) (UniProt P20309+P08172); experiment: Selectivity ratio of Ki for human muscarinic M3 receptor expressed in CHO-K9 cells to Ki for human muscarinic M2 receptor expressed in CHO-K9 cells
Outline: (§1)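 Ratio of mean Ki values. Each Ki came from an individual [3H]NMS competition experiment at the given CHO-hMxR subtype, converting IC50 to Ki by Cheng-Prusoff before averaging.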

[2] = biological target: Muscarinic acetylcholine receptors; M1 & M2 (Homo sapiens) (UniProt P11229+P08172); experiment: Selectivity ratio of Ki for human muscarinic M1 receptor expressed in CHO-K9 cells to Ki for human muscarinic M2 receptor expressed in CHO-K9 cells; outline: as §1
[3] = biological target: Muscarinic acetylcholine receptor M2 and M4 (Homo sapiens) (UniProt P08173+P08172); experiment: Selectivity ratio of Ki for human muscarinic M4 receptor expressed in CHO-K9 cells to Ki for human muscarinic M2 receptor expressed in CHO-K9 cells; outline: as §1
[4] = biological target: T1, Muscarinic acetylcholine receptor M5 (Homo sapiens, UniProt P08912); experiment: Displacement of [3H]-NMS from human muscarinic M5 receptor expressed in CHO-K9 cells after 3 hrs by microbeta2 scintillation counting method
T1 sequence (P08912 whole entry): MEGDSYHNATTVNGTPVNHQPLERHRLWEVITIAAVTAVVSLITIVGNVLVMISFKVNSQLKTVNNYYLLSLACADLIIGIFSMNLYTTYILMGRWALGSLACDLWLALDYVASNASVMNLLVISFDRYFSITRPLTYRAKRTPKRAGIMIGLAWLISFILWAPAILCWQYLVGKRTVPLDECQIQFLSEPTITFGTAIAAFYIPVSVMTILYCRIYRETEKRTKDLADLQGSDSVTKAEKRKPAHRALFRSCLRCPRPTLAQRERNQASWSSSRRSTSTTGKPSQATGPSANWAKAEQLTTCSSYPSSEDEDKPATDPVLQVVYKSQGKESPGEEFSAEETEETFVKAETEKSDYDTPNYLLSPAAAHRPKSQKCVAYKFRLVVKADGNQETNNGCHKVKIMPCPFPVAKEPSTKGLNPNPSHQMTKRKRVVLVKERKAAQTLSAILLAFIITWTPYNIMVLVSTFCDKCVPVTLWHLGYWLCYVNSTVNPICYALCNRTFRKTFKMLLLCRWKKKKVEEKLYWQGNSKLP
Outline: (§2)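 [3H]NMS competition binding on intact CHO-hMxR cells in L15 medium with 1% BSA, 3 h at 22 ± 1 °C with gentle shaking. [3H]NMS was 0.2 nM (M1, M2, M3), 0.1 nM (M4) or 0.3 nM (M5). […] Cells were lysed in urea/acetic acid/Triton and counted by liquid scintillation. Ki from Cheng-Prusoff. Triplicates, ≥3 experiments.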

[5] = biological target: T2, Muscarinic acetylcholine receptor M1 (Homo sapiens, UniProt P11229); experiment: Displacement of [3H]-NMS from human muscarinic M1 receptor expressed in CHO-K9 cells after 3 hrs by microbeta2 scintillation counting method; outline: as §2
T2 sequence (P11229 whole entry): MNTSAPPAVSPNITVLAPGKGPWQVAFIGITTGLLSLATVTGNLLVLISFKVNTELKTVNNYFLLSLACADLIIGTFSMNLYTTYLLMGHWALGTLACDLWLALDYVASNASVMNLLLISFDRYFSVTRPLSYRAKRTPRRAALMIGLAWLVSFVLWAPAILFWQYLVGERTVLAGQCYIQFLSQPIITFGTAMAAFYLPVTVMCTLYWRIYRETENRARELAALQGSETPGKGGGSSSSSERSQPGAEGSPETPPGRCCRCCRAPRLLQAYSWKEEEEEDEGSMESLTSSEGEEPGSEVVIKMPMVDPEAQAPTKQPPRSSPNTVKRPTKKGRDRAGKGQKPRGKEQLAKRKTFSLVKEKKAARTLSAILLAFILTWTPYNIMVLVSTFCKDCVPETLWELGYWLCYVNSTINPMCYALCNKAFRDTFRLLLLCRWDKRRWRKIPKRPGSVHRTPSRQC

[6] = biological target: Muscarinic acetylcholine receptor M2 and M5 (Homo sapiens) (UniProt P08172+P08912); experiment: Selectivity ratio of Ki for human muscarinic M5 receptor expressed in CHO-K9 cells to Ki for human muscarinic M2 receptor expressed in CHO-K9 cells; outline: as §1
[7] = biological target: T3, Muscarinic acetylcholine receptor M2 (Homo sapiens, UniProt P08172); experiment: Displacement of [3H]-NMS from human muscarinic M2 receptor expressed in CHO-K9 cells after 3 hrs by microbeta2 scintillation counting method; outline: as §2
T3 sequence (P08172 whole entry): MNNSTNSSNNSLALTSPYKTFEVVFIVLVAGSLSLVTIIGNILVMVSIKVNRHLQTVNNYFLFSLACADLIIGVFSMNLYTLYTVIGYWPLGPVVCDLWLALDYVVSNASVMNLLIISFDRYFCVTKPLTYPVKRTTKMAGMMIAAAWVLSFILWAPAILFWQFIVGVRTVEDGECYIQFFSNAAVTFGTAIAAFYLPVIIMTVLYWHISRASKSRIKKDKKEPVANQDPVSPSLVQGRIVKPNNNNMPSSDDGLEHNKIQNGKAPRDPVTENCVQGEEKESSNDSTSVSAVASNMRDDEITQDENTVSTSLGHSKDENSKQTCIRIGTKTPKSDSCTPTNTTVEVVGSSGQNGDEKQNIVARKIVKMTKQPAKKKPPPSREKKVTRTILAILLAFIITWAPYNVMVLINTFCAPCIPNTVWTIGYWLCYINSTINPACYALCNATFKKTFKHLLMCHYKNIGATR

[8] = biological target: T4, Muscarinic acetylcholine receptor M4 (Homo sapiens, UniProt P08173); experiment: Displacement of [3H]-NMS from human muscarinic M4 receptor expressed in CHO-K9 cells after 3 hrs by microbeta2 scintillation counting method; outline: as §2
T4 sequence (P08173 whole entry): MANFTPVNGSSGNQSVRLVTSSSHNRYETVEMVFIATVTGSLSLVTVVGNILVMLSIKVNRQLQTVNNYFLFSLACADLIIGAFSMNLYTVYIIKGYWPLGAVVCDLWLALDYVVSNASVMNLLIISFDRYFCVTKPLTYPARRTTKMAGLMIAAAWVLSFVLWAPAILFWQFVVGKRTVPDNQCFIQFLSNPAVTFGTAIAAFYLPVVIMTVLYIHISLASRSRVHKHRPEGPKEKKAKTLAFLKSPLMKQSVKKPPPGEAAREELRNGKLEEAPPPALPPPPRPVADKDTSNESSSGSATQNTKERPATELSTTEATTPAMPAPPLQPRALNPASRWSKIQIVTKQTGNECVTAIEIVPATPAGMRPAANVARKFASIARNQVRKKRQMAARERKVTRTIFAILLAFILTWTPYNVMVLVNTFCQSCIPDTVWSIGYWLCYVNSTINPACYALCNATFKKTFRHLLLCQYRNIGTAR

[9] = biological target: Muscarinic acetylcholine receptor M3 (Homo sapiens, UniProt P20309); experiment: Displacement of [3H]-NMS from human muscarinic M3 receptor expressed in CHO-K9 cells after 3 hrs by microbeta2 scintillation counting method; outline: as §2
Chain of Muscarinic acetylcholine receptor M3 (P20309 whole entry): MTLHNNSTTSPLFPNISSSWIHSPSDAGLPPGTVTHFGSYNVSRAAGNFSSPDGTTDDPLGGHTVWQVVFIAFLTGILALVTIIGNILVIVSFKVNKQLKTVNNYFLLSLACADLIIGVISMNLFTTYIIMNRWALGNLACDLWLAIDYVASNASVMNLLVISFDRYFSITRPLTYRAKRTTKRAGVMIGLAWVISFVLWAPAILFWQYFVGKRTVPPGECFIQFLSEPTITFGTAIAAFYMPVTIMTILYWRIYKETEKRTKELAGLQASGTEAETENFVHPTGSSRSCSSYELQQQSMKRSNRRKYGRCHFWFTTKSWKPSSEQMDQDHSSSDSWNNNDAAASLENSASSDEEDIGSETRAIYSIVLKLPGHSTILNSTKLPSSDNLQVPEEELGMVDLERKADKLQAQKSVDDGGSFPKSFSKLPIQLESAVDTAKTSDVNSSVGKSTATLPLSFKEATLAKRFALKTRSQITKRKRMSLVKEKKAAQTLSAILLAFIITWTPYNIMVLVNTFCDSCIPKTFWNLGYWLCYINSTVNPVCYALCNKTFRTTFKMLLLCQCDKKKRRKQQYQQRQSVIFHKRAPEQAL

Chain of Muscarinic acetylcholine receptors; M2 & M3 (Homo sapiens) (P20309 whole entry, looked up, one chain of several): as the sequence (P20309 whole entry) above

CC(=O)N[C@@H](CCCNC(=N)N)C(=O)N[C@@H](CCCCN)C(=O)NCCCCC1CCN(CC(=O)N2c3ccccc3NC(=O)c3ccccc32)CC1
Ratio Ki [1]: 400 | Ratio Ki [2]: 6.5 | Ratio Ki [3]: 17 | Ki [4]: 501 nM | Ki [5]: 95.5 nM | Ratio Ki [6]: 39 | Ki [7]: 12 nM | Ki [8]: 257 nM | Ki [9]: 5500 nM

CC(=O)N[C@@H](C)C(=O)N[C@@H](C)C(=O)NCCN1CCN(CCCCC2CCN(CC(=O)N3c4ccccc4NC(=O)c4ccccc43)CC2)CC1
Ratio Ki [1]: 370 | Ratio Ki [2]: 7.5 | Ratio Ki [3]: 7.5 | Ki [4]: 457 nM | Ki [5]: 3.16 nM | Ratio Ki [6]: 1100 | Ki [7]: 0.427 nM | Ki [8]: 2.45 nM | Ki [9]: 155 nM

CC(=O)N[C@@H](CCCNC(=N)N)C(=O)NCCCCC1CCN(CC(=O)N2c3ccccc3NC(=O)c3ccccc32)CC1
Ratio Ki [1]: 140 | Ratio Ki [2]: 8.4 | Ratio Ki [3]: 13 | Ki [4]: 977 nM | Ki [5]: 97.7 nM | Ratio Ki [6]: 86 | Ki [7]: 11.2 nM | Ki [8]: 148 nM | Ki [9]: 1480 nM

CC(=O)N[C@@H](Cc1c[nH]c2ccccc12)C(=O)N[C@@H](C)C(=O)N[C@@H](Cc1ccc(O)cc1)C(=O)NCCCCC1CCN(CC(=O)N2c3ccccc3NC(=O)c3ccccc32)CC1
Ratio Ki [1]: 56 | Ratio Ki [2]: 4.7 | Ratio Ki [3]: 1.9 | Ki [4]: 120 nM | Ki [5]: 93.3 nM | Ratio Ki [6]: 6.2 | Ki [7]: 20 nM | Ki [8]: 37.2 nM | Ki [9]: 1150 nM

CC(=O)N[C@@H](Cc1ccc(O)cc1)C(=O)N[C@@H](CCCCN)C(=O)NCCN1CCN(CCCCC2CCN(CC(=O)N3c4ccccc4NC(=O)c4ccccc43)CC2)CC1
Ratio Ki [1]: 220 | Ratio Ki [2]: 32 | Ratio Ki [3]: 13 | Ki [4]: 141 nM | Ki [5]: 2.14 nM | Ratio Ki [6]: 1900 | Ki [7]: 0.0794 nM | Ki [8]: 0.912 nM | Ki [9]: 16.2 nM

CC(=O)N[C@@H](CCC(N)=O)C(=O)N[C@@H](C)C(=O)N[C@@H](CC(C)C)C(=O)NCCCCC1CCN(CC(=O)N2c3ccccc3NC(=O)c3ccccc32)CC1
Ratio Ki [1]: > 36 | Ratio Ki [2]: 2.2 | Ratio Ki [3]: 1.7 | Ki [4]: 1200 nM | Ki [5]: 537 nM | Ratio Ki [6]: 4.4 | Ki [7]: 240 nM | Ki [8]: 417 nM | Ki [9]: > 10000 nM

CC(=O)N[C@@H](CCC(N)=O)C(=O)N[C@@H](CC(C)C)C(=O)NCCN1CCN(CCCCC2CCN(CC(=O)N3c4ccccc4NC(=O)c4ccccc43)CC2)CC1
Ratio Ki [1]: 270 | Ratio Ki [2]: 9.6 | Ratio Ki [3]: 5.4 | Ki [4]: 295 nM | Ki [5]: 2.4 nM | Ratio Ki [6]: 1300 | Ki [7]: 0.24 nM | Ki [8]: 1.2 nM | Ki [9]: 61.7 nM

CC(=O)N[C@@H](CCCCN)C(=O)N[C@@H](C)C(=O)N[C@@H](Cc1ccc(O)cc1)C(=O)NCCCCC1CCN(CC(=O)N2c3ccccc3NC(=O)c3ccccc32)CC1
Ratio Ki [1]: 160 | Ratio Ki [2]: 14 | Ratio Ki [3]: 5.8 | Ki [4]: 224 nM | Ki [5]: 58.9 nM | Ratio Ki [6]: 53 | Ki [7]: 4.27 nM | Ki [8]: 23.4 nM | Ki [9]: 661 nM

CC(=O)N[C@@H](CCC(N)=O)C(=O)N[C@@H](C)C(=O)N[C@@H](CC(C)C)C(=O)NCCN1CCN(CCCCC2CCN(CC(=O)N3c4ccccc4NC(=O)c4ccccc43)CC2)CC1
Ratio Ki [1]: 440 | Ratio Ki [2]: 8.4 | Ratio Ki [3]: 11 | Ki [4]: 240 nM | Ki [5]: 2.95 nM | Ratio Ki [6]: 710 | Ki [7]: 0.355 nM | Ki [8]: 3.55 nM | Ki [9]: 151 nM

CC(=O)N[C@@H](CCCCN)C(=O)N[C@@H](Cc1ccc(O)cc1)C(=O)NCCN1CCN(CCCCC2CCN(CC(=O)N3c4ccccc4NC(=O)c4ccccc43)CC2)CC1
Ratio Ki [1]: 260 | Ratio Ki [2]: 14 | Ratio Ki [3]: 12 | Ki [4]: 70.8 nM | Ki [5]: 1.41 nM | Ratio Ki [6]: 780 | Ki [7]: 0.0794 nM | Ki [8]: 1.12 nM | Ki [9]: 27.5 nM

CC(=O)N[C@@H](Cc1c[nH]c2ccccc12)C(=O)N[C@@H](Cc1ccc(O)cc1)C(=O)NCCCCC1CCN(CC(=O)N2c3ccccc3NC(=O)c3ccccc32)CC1
Ratio Ki [1]: 46 | Ratio Ki [2]: 5 | Ratio Ki [3]: 2.8 | Ki [4]: 58.9 nM | Ki [5]: 155 nM | Ratio Ki [6]: 1.8 | Ki [7]: 33.1 nM | Ki [8]: 93.3 nM | Ki [9]: 1580 nM

CC(=O)N[C@@H](CCCNC(=N)N)C(=O)N[C@@H](CCCNC(=N)N)C(=O)NCCCCC1CCN(CC(=O)N2c3ccccc3NC(=O)c3ccccc32)CC1
Ratio Ki [1]: 710 | Ratio Ki [2]: 12 | Ratio Ki [3]: 19 | Ki [4]: 162 nM | Ki [5]: 20 nM | Ratio Ki [6]: 97 | Ki [7]: 1.7 nM | Ki [8]: 29.5 nM | Ki [9]: 955 nM

CC(=O)N[C@@H](CCCCN)C(=O)N[C@@H](CCCNC(=N)N)C(=O)NCCN1CCN(CCCCC2CCN(CC(=O)N3c4ccccc4NC(=O)c4ccccc43)CC2)CC1
Ratio Ki [1]: 800 | Ratio Ki [2]: 20 | Ratio Ki [3]: 37 | Ki [4]: 112 nM | Ki [5]: 1.23 nM | Ratio Ki [6]: 1900 | Ki [7]: 0.0631 nM | Ki [8]: 2.04 nM | Ki [9]: 49 nM

CC(=O)N[C@@H](C)C(=O)N[C@@H](C)C(=O)NCCCCC1CCN(CC(=O)N2c3ccccc3NC(=O)c3ccccc32)CC1
Ratio Ki [1]: 59 | Ratio Ki [2]: 14 | Ratio Ki [3]: 3.7 | Ki [4]: 1350 nM | Ki [5]: 302 nM | Ratio Ki [6]: 62 | Ki [7]: 22.9 nM | Ki [8]: 79.4 nM | Ki [9]: 1380 nM

CCC(=O)NCc1cc(C(=O)NCCN2CCC(N3CCC(n4c(=O)[nH]c5ccccc54)CC3)CC2)cc(C(=O)NCCN2CCN(CCCCC3CCN(CC(=O)N4c5ccccc5NC(=O)c5ccccc54)CC3)CC2)c1
Ratio Ki [1]: 78 | Ratio Ki [2]: 7.6 | Ratio Ki [3]: 7.4 | Ratio Ki [6]: 300
